Measurements as given in ChEMBL document CHEMBL1765035, “Radiosynthesis and in vivo evaluation of 1-[18F]fluoroelacridar as a positron emission tomography tracer for P-glycoprotein and breast cancer resistance protein” (Bioorg Med Chem, 2011).

What was measured:
MDCK-II = details: Homo sapiens, 3.7 uM
[1] = Inhibition of human Pgp overexpressed in […]-MDR1 cells assessed as inhibition of R123 efflux after 60 mins; assay type: cell-based, MDCK-II; details: 1 h
Brain [2] = assay: Drug uptake in Sprague-Dawley rat brain at 33 +/- 3 MBq, iv administered 60 mins before 5 mg/kg, iv elacridar injection measured after 25 mins; assay type: ADME, organism-based; design: dose 5 mg/kg, route intravenous; details: in vivo
Method in brief: (§1)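 Isoflurane-anaesthetised female Sprague Dawley rats (n=3, warmed about 38°C), femoral catheters. [18F] tracer given i.v. (33±3 MBq), followed by a dynamic 150 min microPET scan. […] Whole brain or humerus outlined on summation images; time-activity curves given as SUV (mean±SD).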

Brain [3] = assay: Drug uptake in Sprague-Dawley rat brain after 40 mins by reversed-phase HPLC; assay type: ADME, tissue-based; details: in vivo
Method in brief: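 Same rat group (n=3) injected i.v. with [18F] tracer and sacrificed at 40 min. Brain washed with ice-cold H2O, homogenized in 0.9% NaCl and extracted with CH3CN. Supernatant diluted 1:1 with 0.1% TFA and analysed by reversed-phase HPLC with UV 257 nm and radioactivity detection. Value is unchanged tracer as % of total brain radioactivity.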

Plasma [4] = assay: Drug concentration in Sprague-Dawley rat plasma assessed as radiometabolites at 74 +/- 23 MBq after 10 mins by SPE assay relative to total plasma concentration; assay type: ADME, cell-free
Method in brief: (§2)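 Female Sprague Dawley rats (n=3, isoflurane, no PET) given [18F] tracer i.v. (74±23 MBq). Blood drawn at 10, 20, 30 min and terminally at 40 min. Plasma centrifuged and run through SPE. Polar radiometabolites are counted as fractions 1+2 by gamma counter, as % of total plasma activity. At 40 min the MeOH fraction also went to reversed-phase HPLC.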

Brain [5] = assay: Drug uptake in Sprague-Dawley rat brain at 33 +/- 3 MBq, iv administered 60 mins before 5 mg/kg, iv elacridar injection measured after 140 mins; assay type: ADME, organism-based; design: dose 5 mg/kg, route intravenous; details: in vivo
Method in brief: as §1

Plasma [6] = assay: Drug concentration in Sprague-Dawley rat plasma assessed as radiometabolites at 74 +/- 23 MBq after 40 mins by SPE assay relative to total plasma concentration; assay type: ADME, cell-free
Method in brief: as §2

[7] = Ratio of drug level in brain to blood in Mdr1a/b(-/-)/Bcrp1(-/-) mouse; assay type: ADME, tissue-based
Method in brief: (§3)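 Female FVB wild-type and Mdr1a/b(−/−)Bcrp1(−/−) mice (n=3 each), isoflurane-anaesthetised. [18F] tracer given via tail vein (6±1 MBq), 60 min dynamic microPET. Brain SUV at 50-60 min divided by whole-blood SUV; blood taken retro-orbitally at scan end and gamma-counted. Groups compared by 2-tailed t-test.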

Plasma [8] = assay: Drug concentration in Sprague-Dawley rat plasma assessed as radiometabolites at 74 +/- 23 MBq after 30 mins by SPE assay relative to total plasma concentration; assay type: ADME, cell-free; details: 0.5 h
Method in brief: as §2

Plasma [9] = assay: Drug concentration in Sprague-Dawley rat plasma assessed as radiometabolites at 74 +/- 23 MBq after 20 mins by SPE assay relative to total plasma concentration; assay type: ADME, cell-free
Method in brief: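 Female Sprague-Dawley rats (n=3) under isoflurane, given i.v. [18F]-tracer (74±23 MBq, 17.2±3.9 nmol or 37±10 μg/kg unlabelled) without PET imaging. Arterial blood was drawn at 10, 20 and 30 min, with a terminal sample at 40 min. Plasma was obtained by centrifugation (3000×g, 5 min) and run through solid-phase extraction. The plasma, H2O and MeOH fractions were gamma-counted. Polar radiometabolites (fractions 1+2) are given as % of total plasma activity.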

[10] = Drug uptake in Sprague-Dawley rat humerus after 1.8 mins in presence of 5 mg/kg elacridar; assay type: ADME, organism-based; design: dose 5 mg/kg; details: in vivo, 0.03 h
Method in brief: as §1

[11] = Ratio of drug level in brain to blood in wild-type mouse; assay type: ADME, tissue-based
Method in brief: as §3

Brain [12] = assay: Drug uptake in Sprague-Dawley rat brain at 33 +/- 3 MBq, iv administered 60 mins before 5 mg/kg, iv elacridar injection measured after 0.9 to 1.3 mins; assay type: ADME, organism-based; design: dose 5 mg/kg, route intravenous; details: in vivo
Method in brief: as §1

[13] = Drug uptake in Sprague-Dawley rat humerus after 140 mins in presence of 5 mg/kg elacridar; assay type: ADME, organism-based; design: dose 5 mg/kg; details: in vivo
Method in brief: as §1

## COc1cc2c(cc1OC)CN(CCc1ccc(NC(=O)c3cccc4c(=O)c5cccc(OC)c5[nH]c34)cc1)CC2
MDCK-II
  inhibition: 100%

## COc1cc2c(cc1OC)CN(CCc1ccc(NC(=O)c3ccc([N+](=O)[O-])c4c(=O)c5cccc(OC)c5[nH]c34)cc1)CC2
[1]
  IC50: 1600 nM

## COc1cc2c(cc1OC)CN(CCc1ccc(NC(=O)c3ccc([18F])c4c(=O)c5cccc(OC)c5[nH]c34)cc1)CC2
Brain [2]
  SUV: 0.14
Brain [3]
  Drug uptake: 93%
Plasma [4]
  Cp: 6%
Brain [5]
  SUV: 1.14
Plasma [6]
  Cp: 13%
[7]
  Kp: 11.6
Plasma [8]
  Cp: 12%
Plasma [9]
  Cp: 6%
[10]
  SUV: 1.42
[11]
  Kp: 1.5
Brain [12]
  SUV: 0.46
[13]
  SUV: 4.59

## COc1cc2c(cc1OC)CN(CCc1ccc(NC(=O)c3ccc(Cl)c4c(=O)c5cccc(OC)c5[nH]c34)cc1)CC2
[1]
  IC50: 3800 nM

## COc1cc2c(cc1OC)CN(CCc1ccc(NC(=O)c3cc(Cl)cc4c(=O)c5cccc(OC)c5[nH]c34)cc1)CC2
[1]
  IC50: 1400 nM

## COc1cc2c(cc1OC)CN(CCc1ccc(NC(=O)c3ccc(F)c4c(=O)c5cccc(OC)c5[nH]c34)cc1)CC2
[1]
  IC50: 1700 nM

## COc1cc2c(cc1OC)CN(CCc1ccc(NC(=O)c3cc(F)cc4c(=O)c5cccc(OC)c5[nH]c34)cc1)CC2
[1]
  IC50: 600 nM
